Screens deposited in PubChem BioAssay by several laboratories.
Calb biofilm kill = clotrimazole potentiators killing C. albicans biofilm, primary screen, 4-compound mixtures; C. albicans biofilm persisters + clotrimazole, fluorescence viability; primary screen in compound mixtures of four per well; inhibition, % at 7.6 µM; 0.02% of 120,000 active;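 active = inhibition above 30.3% in the primary screen of four-compound pools, then above 30% when the compound was retested; inconclusive = passed the primary limit but could not be retested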;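 note: compounds exposed to preformed 24 h biofilms for 48 h; 0% = untreated biofilm control and 100% = clotrimazole plus chlorhexidine kill blank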
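Test system: C. albicans biofilms. Buffer or medium: RPMI/MOPS medium, pH 7.0. Timing: 48 h compound exposure at 37 °C. Technique: Alamar Blue fluorescence. Evaluation: percent inhibition of biofilm viability.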
Pf gametocyte = late stage P. falciparum gametocyte viability inhibitors, primary screen, ATP luminescence, HTS; inhibition, % at 10.9 µM; 0.065% of 150,000 active; P. falciparum stage V gametocytes, 24 h;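 active = inhibition above the mean plus 3 SD of compounds within the control limits, set per campaign, cut at about 38% in these data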;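 note: 0% = DMSO wells and 100% = medium only without gametocytes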
ROMK primary = ROMK potassium channel modulators, primary screen, cell-based, thallium flux, MLSMR library; ATP-sensitive inward rectifier potassium channel 1 (Homo sapiens), P48048; Tet-inducible ROMK, thallium flux fluorescence; actives lie on both sides; B-score at 10 µM; 2% of 130,000 active; AID 1918, 2009;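 active = signal ratio slope over the read window, or its plate-corrected B-score, at least 3 SD from the plate mean, either direction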;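 note: B-score of the F/F0 ratio slope over 7 to 12 s after thallium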
Target sequence (P48048 whole entry, looked up): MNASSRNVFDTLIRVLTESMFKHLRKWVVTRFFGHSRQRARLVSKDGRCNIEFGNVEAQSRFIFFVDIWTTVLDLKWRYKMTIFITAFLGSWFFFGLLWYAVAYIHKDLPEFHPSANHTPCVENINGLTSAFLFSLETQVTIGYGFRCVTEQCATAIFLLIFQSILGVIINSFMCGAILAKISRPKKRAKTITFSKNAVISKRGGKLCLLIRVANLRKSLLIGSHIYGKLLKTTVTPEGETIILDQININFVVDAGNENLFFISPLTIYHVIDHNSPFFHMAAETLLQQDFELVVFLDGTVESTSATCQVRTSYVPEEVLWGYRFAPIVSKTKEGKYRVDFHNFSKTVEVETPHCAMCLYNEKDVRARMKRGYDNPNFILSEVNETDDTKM
ROMK retest = ROMK channel modulator hit retest, confirmation, cell-based, thallium flux, duplicate, resupplied hits | shares compounds with ROMK primary | fluorescence ratio; active compounds read low | normalized thallium flux (F/F0 slope) at 10 µM | 54% of 3,000 active | AID 1917, 2009;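 active = Flux at 10 µM at least 3 SD below or above vehicle control mean in one or both replicates; inconclusive = no clear call, values can overlap the other calls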
Numbers without * were called inactive; u = inconclusive; x = not tested or not shown. This excerpt belongs to a sample that is enriched for hits.

SMILES	Calb biofilm kill	Pf gametocyte	ROMK primary	ROMK retest
COC(=O)[C@@H]1C[C@@]2(O)[C@H](O)[C@H](O)[C@H](O)C[C@H]2N1Cc1ccc(C(F)(F)F)cc1	1	x	x	x
CCN(CC)S(=O)(=O)c1ccc(N2CCCC2)c(NC(=O)Cc2ccccc2)c1	17	-1	x	x
Oc1ccc(Br)cc1/C=N/n1c(-c2ccccc2)n[nH]c1=S	x	10	x	x
Clc1ccc2nc(SCc3nnc(-c4ccccc4)o3)[nH]c2c1	x	x	-3.4*	0.055*
C=CCn1c(=O)/c(=C/c2ccc(O)cc2)s/c1=C(/C#N)c1nnc2n1CCCCC2	x	-20	-1.1*	0.053*
COc1ccccc1/C=c1\sc2nc(-c3ccco3)nn2c1=O	x	x	0.25	x
CCOC(=O)C1(CCOc2ccccc2)CCN(C(=O)CCSC)CC1	x	-23	x	x
Clc1ccc(OCCn2ccnc2)c2ccccc12	x	x	-3.2*	u
COc1ccccc1N1C(=O)c2cccc3cccc(c23)C1=O	x	16	x	x
CC1CCc2c(sc3ncn(CC(=O)N4CCCCC4)c(=O)c23)C1 (centres undefined)	-10	-1	-0.83	x
N#Cc1cnc(NOCc2ccc(Cl)cc2)nc1	2	-30	-9.5*	0.074
CN1C(=O)N(C)c2ccc(C=O)c3cccc1c23	12	2	-3.4*	0.068*
O=c1c2ccccc2nc(-c2ccccc2)n1CCCN1CCOCC1	x	4	-0.16	x
CCC(=O)NC(=S)Nc1ccccc1C(=O)NC1CCCCC1	18	12	x	x
Cc1sc(NC(=O)/C=C/c2ccco2)c(C(=O)O)c1C	15	-3	x	x
COc1ccc(CNC(=O)c2cc(C)nn2-c2ccccc2)cc1	22	9	x	x
CCCCCN1N=C(C)CC1=O	9	8	2.7*	0.079
COc1ccc(N2CCN(C(=O)c3ccc(N(C)S(=O)(=O)c4ccc(OC)cc4)cc3)CC2)cc1	3	x	-14*	u
ClC1(Cl)CC1CSc1nc2ccccc2[nH]1 (centres undefined)	9	-19	-4.3*	0.085
C[C@@H](CN1C(=O)C(=O)NC[C@@H]1C)NC(=O)CC12CC3CC(CC(C3)C1)C2	x	7	x	x
Cc1ccc(Cl)cc1N1CCN(S(=O)(=O)c2ccc3[nH]c(=O)c(=O)[nH]c3c2)CC1	7	-21	0.27	x
O=C(O)c1cccc(-c2ccc(/C=c3/sc4nc5ccccc5n4c3=O)o2)c1	23	-42	x	0.04*
N#Cc1ccccc1Cn1c(=O)n(CCCC(=O)NCc2ccc3c(c2)OCO3)c(=O)c2ccccc21	-1	7	3.6*	0.086
N/C(=N\OC(=O)c1csnn1)c1ccc(C(F)(F)F)cc1	8	2	0.19	x
Cc1c(CN2CCC(CO)(CCOc3ccccc3)CC2)[nH]c2c(Cl)cccc12	24	13	-1.2	x
SMILES	Calb biofilm kill	Pf gametocyte	ROMK primary	ROMK retest
Cn1nnnc1NCc1ccccc1F	x	-3	x	x
C/C(CC(=O)NCc1ccco1)=N\NC(=O)COc1ccc(Cl)cc1Cl	6	x	3.6*	0.092
O=C(Cc1ccc(Br)cc1)Nc1ccc(S(=O)(=O)Nc2ncccn2)cc1	x	5	x	x
C=CCOC(=O)C1=C(C)OC(N)=C(C#N)C1c1ccc2c(c1)OCO2 (centres undefined)	x	-24	-3.2*	0.085*
O=C(Nc1ccc(Cl)cc1Cl)NC1CCN(S(=O)(=O)c2ccc(F)cc2)CC1	14	-3	x	x
O=c1cc(O)c2sc3nc(-c4ccccc4)cc(C(F)(F)F)c3c2[nH]1	4	-1	x	x
COc1ccc(Cl)cc1C(=O)CSc1nnnn1C1CCCC1	x	x	-0.74	x
CCc1ccc(CNC(=O)c2cc3c(C)nc4ccccc4c3o2)cc1	x	x	x	0.071
CCN1CC=C2C(C#N)=C(N)C(C#N)(C#N)C(CCc3ccccc3)C2C1 (centres undefined)	x	-31	x	0.057*
CCCN(CCC)C(=O)C1CC(=O)OC12CCCCC2 (centres undefined)	3	-24	0.093	x
CCNC(=O)CC1SC(=Nc2ccc(Cl)cc2)N(CC)C1=O (centres undefined)	12	7	0.91	x
CCC1Oc2ccc(C)cc2N(CC(=O)N(Cc2ccc(C)o2)C2CC(C)(C)NC(C)(C)C2)C1=O (centres undefined)	16	17	-6.9*	0.059*
COc1ccc2c(c1)Cc1sc(NC(=O)c3cccs3)nc1-2	x	-11	-4.1*	0.076
COc1ccc(OC)c(NC(=S)N2CCN(Cc3ccccc3)CC2)c1	16	0	-0.59	x
COC(=O)c1sc(-c2ccc(Cl)cc2)cc1NC(=O)CSCC(=O)O	30	-8	0.019	x
COc1cccc(/C=N/n2c(SC)nnc2-c2ccccc2)c1O	x	x	3.6*	0.081
O=C(O)c1ccc(NC(=S)Nc2ccccc2)cc1	7	-1	0.035	x
CCCN1C(=O)/C(=C/c2c(NCCCOC(C)C)nc3c(C)cccn3c2=O)SC1=S	x	x	x	0.055*
COc1ccc2[nH]c(C(=O)Nc3ccc4c(c3)OCO4)cc2c1	15	-12	x	x
CCNC(=O)c1ccccc1NC(=O)c1cccc(S(=O)(=O)N2CCC(C)CC2)c1	x	x	x	0.072
Cc1ccc(S(=O)(=O)N2CCC(=O)N(C(COCc3ccc(C(F)(F)F)cc3)C(C)C)CC2)cc1 (centres undefined)	15	x	-1.6	x
Cc1ccccc1CN1[C@@H](C(C)C)COCCS1(=O)=O	x	-1	x	x
COCCCn1c(=NC(=O)c2ccncc2)c(C#N)cc2c(=O)n3cccc(C)c3nc21	x	-6	x	0.06*
C=CS(=O)(=O)c1ccc(Oc2ccc(S(=O)(=O)C=C)cc2)cc1	13	-6	-5.8*	0.041*
COC(=O)CNC(=O)C(C)NC(=O)CNC(=O)OCc1ccccc1 (centres undefined)	x	x	x	0.077
SMILES	Calb biofilm kill	Pf gametocyte	ROMK primary	ROMK retest
Cc1ccc(-n2nnnc2SCC(=O)Nc2sc(C)c(C)c2C#N)cc1C	x	x	x	0.073
O=S(=O)(NCC1CN(S(=O)(=O)c2c(F)cccc2F)C1)c1ccc2c(c1)OCCO2	x	-40	x	x
CCOC(=O)N1CCC(NC(=O)c2cccs2)CC1	11	-2	0.76	x
Cc1cccc2cc(CN(Cc3ccc(F)cc3)Cc3nnnn3C3CCCC3)c(=O)[nH]c12	x	28	0.79	x
CCN(CC)c1ccc(/C=N/NC(=O)c2ccc3nc[nH]c3c2)cc1	12	4	x	0.076
CCN(CC)c1ccc(/C=C2\CCC(/C=N/NC(=O)c3ccc(=O)n(C)c3)=C2N2CCOCC2)cc1	7	x	x	0.053*
COc1ccc(CC(=O)NNc2ncnc3c2cnn3Cc2ccccc2)cc1OC	5	-13	x	0.078
COC(=O)c1sc(-c2ccc(C(C)(C)C)cc2)cc1NC(=O)COCC(=O)O	16	4	-11*	0.085
